Reference: ChEMBL document CHEMBL5058577, “EUbOPEN Chemogenomics Library 2 (Multiplex)” (2022)
Non-standard residues stand in square brackets, D forms with d. Residues, ends and D or L forms follow the SMILES beside them.

Test system: HEK-293T
Assay: Multiplex assay against HEK293T
Format: toxicity, cell-based
Settings: human
In short: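 Compound was added to live cells that had been stained at seeding with Hoechst33342, BioTracker Green Microtubule Cytoskeleton Dye, MitoTracker Red and Annexin V Alexa Fluor 680, and imaging followed on a CQ1 microscope at 37°C and 5% CO2. CellPathfinder machine-learning gating divided cells into Hoechst high-intensity objects or normal cells, normal cells into healthy, pyknosed or fragmented nuclei, and pyknosed cells into mitotic or apoptotic. Tubulin, mitochondrial-mass and membrane-permeability phenotypes are per cents of healthy-nucleus cells.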

[1] = 12 h, 1 µM, compound concentration 1 uM, replicate 1
[2] = 12 h, 1 µM, compound concentration 1 uM, replicate 2
[3] = 12 h, 10 µM, compound concentration 10 uM, replicate 1
[4] = 12 h, 10 µM, compound concentration 10 uM, replicate 2
[5] = 24 h, 1 µM, compound concentration 1 uM, replicate 1
[6] = 24 h, 1 µM, compound concentration 1 uM, replicate 2
[7] = 24 h, 10 µM, compound concentration 10 uM, replicate 1
[8] = 24 h, 10 µM, compound concentration 10 uM, replicate 2
[9] = 48 h, 1 µM, compound concentration 1 uM, replicate 1
[10] = 48 h, 1 µM, compound concentration 1 uM, replicate 2
[11] = 48 h, 10 µM, compound concentration 10 uM, replicate 1
[12] = 48 h, 10 µM, compound concentration 10 uM, replicate 2

CCC(=O)OCC(=O)[C@@]1(OC(=O)CC)[C@@H](C)C[C@H]2[C@@H]3CCC4=CC(=O)C=C[C@]4(C)[C@@]3(Cl)[C@@H](O)C[C@@]21C [BECLOMETHASONE DIPROPIONATE]
Population Apoptotic (%) [1]: 43%
Population Fragmented Nuclei (%) [1]: 8%
Population Healthy Nuclei (%) [1]: 75%
Population Hoechst High Intensity Objects (%) [1]: 7%
Population Membrane Permeable-Phenotype (%) [1]: 0%
Population Mitochondria Different-Phenotype (%) [1]: 60%
Population Mitotic Cells (%) [1]: 56%
Population Normal (%) [1]: 92%
Population Pyknosed Nuclei (%) [1]: 15%
Population Tubulin-Different-Phenotype (%) [1]: 48%
Total Cell Count [1]: 388
Population Apoptotic (%) [2]: 47%
Population Fragmented Nuclei (%) [2]: 5%
Population Healthy Nuclei (%) [2]: 74%
Population Hoechst High Intensity Objects (%) [2]: 4%
Population Mitochondria Different-Phenotype (%) [2]: 75%
Population Mitotic Cells (%) [2]: 52%
Population Normal (%) [2]: 95%
Population Pyknosed Nuclei (%) [2]: 19%
Population Tubulin-Different-Phenotype (%) [2]: 42%
Total Cell Count [2]: 356
Population Apoptotic (%) [3]: 60%
Population Fragmented Nuclei (%) [3]: 8%
Population Healthy Nuclei (%) [3]: 66%
Population Hoechst High Intensity Objects (%) [3]: 14%
Population Membrane Permeable-Phenotype (%) [3]: 0%
Population Mitochondria Different-Phenotype (%) [3]: 87%
Population Mitotic Cells (%) [3]: 39%
Population Normal (%) [3]: 85%
Population Pyknosed Nuclei (%) [3]: 25%
Population Tubulin-Different-Phenotype (%) [3]: 65%
Total Cell Count [3]: 236
Population Apoptotic (%) [4]: 68%
Population Fragmented Nuclei (%) [4]: 6%
Population Hoechst High Intensity Objects (%) [4]: 16%
Population Mitochondria Different-Phenotype (%) [4]: 93%
Population Mitotic Cells (%) [4]: 31%
Population Normal (%) [4]: 83%
Population Pyknosed Nuclei (%) [4]: 27%
Population Tubulin-Different-Phenotype (%) [4]: 35%
Total Cell Count [4]: 252
Population Apoptotic (%) [5]: 32%
Population Fragmented Nuclei (%) [5]: 7%
Population Healthy Nuclei (%) [5]: 81%
Population Hoechst High Intensity Objects (%) [5]: 4%
Population Membrane Permeable-Phenotype (%) [5]: 0%
Population Mitochondria Different-Phenotype (%) [5]: 40%
Population Mitotic Cells (%) [5]: 67%
Population Normal (%) [5]: 95%
Population Pyknosed Nuclei (%) [5]: 11%
Population Tubulin-Different-Phenotype (%) [5]: 31%
Total Cell Count [5]: 507
Population Apoptotic (%) [6]: 43%
Population Hoechst High Intensity Objects (%) [6]: 5%
Population Mitochondria Different-Phenotype (%) [6]: 52%
Population Mitotic Cells (%) [6]: 56%
Population Normal (%) [6]: 94%
Population Tubulin-Different-Phenotype (%) [6]: 18%
Total Cell Count [6]: 446
Population Apoptotic (%) [7]: 56%
Population Fragmented Nuclei (%) [7]: 13%
Population Healthy Nuclei (%) [7]: 65%
Population Hoechst High Intensity Objects (%) [7]: 11%
Population Membrane Permeable-Phenotype (%) [7]: 0%
Population Mitochondria Different-Phenotype (%) [7]: 89%
Population Mitotic Cells (%) [7]: 44%
Population Normal (%) [7]: 88%
Population Pyknosed Nuclei (%) [7]: 21%
Population Tubulin-Different-Phenotype (%) [7]: 73%
Total Cell Count [7]: 270
Population Apoptotic (%) [8]: 62%
Population Fragmented Nuclei (%) [8]: 5%
Population Healthy Nuclei (%) [8]: 71%
Population Hoechst High Intensity Objects (%) [8]: 9%
Population Mitochondria Different-Phenotype (%) [8]: 97%
Population Mitotic Cells (%) [8]: 37%
Population Normal (%) [8]: 90%
Population Pyknosed Nuclei (%) [8]: 23%
Population Tubulin-Different-Phenotype (%) [8]: 43%
Total Cell Count [8]: 243
Population Apoptotic (%) [9]: 30%
Population Fragmented Nuclei (%) [9]: 11%
Population Healthy Nuclei (%) [9]: 78%
Population Hoechst High Intensity Objects (%) [9]: 4%
Population Membrane Permeable-Phenotype (%) [9]: 0%
Population Mitochondria Different-Phenotype (%) [9]: 28%
Population Mitotic Cells (%) [9]: 69%
Population Normal (%) [9]: 95%
Population Pyknosed Nuclei (%) [9]: 9%
Population Tubulin-Different-Phenotype (%) [9]: 18%
Total Cell Count [9]: 742
Population Apoptotic (%) [10]: 31%
Population Fragmented Nuclei (%) [10]: 12%
Population Healthy Nuclei (%) [10]: 79%
Population Hoechst High Intensity Objects (%) [10]: 3%
Population Mitochondria Different-Phenotype (%) [10]: 32%
Population Mitotic Cells (%) [10]: 68%
Population Normal (%) [10]: 96%
Population Pyknosed Nuclei (%) [10]: 8%
Population Tubulin-Different-Phenotype (%) [10]: 17%
Total Cell Count [10]: 655
Population Apoptotic (%) [11]: 67%
Population Fragmented Nuclei (%) [11]: 14%
Population Healthy Nuclei (%) [11]: 72%
Population Hoechst High Intensity Objects (%) [11]: 5%
Population Membrane Permeable-Phenotype (%) [11]: 0%
Population Mitochondria Different-Phenotype (%) [11]: 72%
Population Mitotic Cells (%) [11]: 32%
Population Normal (%) [11]: 94%
Population Pyknosed Nuclei (%) [11]: 13%
Population Tubulin-Different-Phenotype (%) [11]: 43%
Total Cell Count [11]: 347
Population Apoptotic (%) [12]: 65%
Population Fragmented Nuclei (%) [12]: 12%
Population Mitochondria Different-Phenotype (%) [12]: 90%
Population Mitotic Cells (%) [12]: 34%
Population Pyknosed Nuclei (%) [12]: 15%
Population Tubulin-Different-Phenotype (%) [12]: 62%
Total Cell Count [12]: 283

CC(C)C[C@@H]1NC(=O)[C@@H](C(C)C)NC(=O)[C@@H]2CCCN2C(=O)[C@@H](CC(=O)O)NC(=O)[C@@H](Cc2c[nH]c3ccccc23)NC1=O [BQ-123] (cyclo(L[dW][dD]P[dV]))
Population Apoptotic (%) [1]: 46%
Population Fragmented Nuclei (%) [1]: 7%
Population Healthy Nuclei (%) [1]: 80%
Population Hoechst High Intensity Objects (%) [1]: 4%
Population Membrane Permeable-Phenotype (%) [1]: 0%
Population Mitochondria Different-Phenotype (%) [1]: 39%
Population Mitotic Cells (%) [1]: 53%
Population Normal (%) [1]: 95%
Population Pyknosed Nuclei (%) [1]: 11%
Population Tubulin-Different-Phenotype (%) [1]: 32%
Total Cell Count [1]: 376
Population Fragmented Nuclei (%) [2]: 5%
Population Healthy Nuclei (%) [2]: 82%
Population Hoechst High Intensity Objects (%) [2]: 7%
Population Mitochondria Different-Phenotype (%) [2]: 59%
Population Normal (%) [2]: 92%
Population Tubulin-Different-Phenotype (%) [2]: 19%
Total Cell Count [2]: 392
Population Apoptotic (%) [3]: 30%
Population Fragmented Nuclei (%) [3]: 7%
Population Healthy Nuclei (%) [3]: 78%
Population Hoechst High Intensity Objects (%) [3]: 7%
Population Membrane Permeable-Phenotype (%) [3]: 0%
Population Mitochondria Different-Phenotype (%) [3]: 48%
Population Mitotic Cells (%) [3]: 69%
Population Normal (%) [3]: 92%
Population Pyknosed Nuclei (%) [3]: 14%
Population Tubulin-Different-Phenotype (%) [3]: 31%
Total Cell Count [3]: 387
Population Apoptotic (%) [4]: 71%
Population Fragmented Nuclei (%) [4]: 5%
Population Hoechst High Intensity Objects (%) [4]: 11%
Population Mitochondria Different-Phenotype (%) [4]: 65%
Population Mitotic Cells (%) [4]: 28%
Population Normal (%) [4]: 88%
Population Pyknosed Nuclei (%) [4]: 16%
Population Tubulin-Different-Phenotype (%) [4]: 22%
Total Cell Count [4]: 265
Population Apoptotic (%) [5]: 26%
Population Fragmented Nuclei (%) [5]: 10%
Population Healthy Nuclei (%) [5]: 79%
Population Hoechst High Intensity Objects (%) [5]: 3%
Population Membrane Permeable-Phenotype (%) [5]: 0%
Population Mitochondria Different-Phenotype (%) [5]: 27%
Population Mitotic Cells (%) [5]: 73%
Population Normal (%) [5]: 96%
Population Pyknosed Nuclei (%) [5]: 9%
Population Tubulin-Different-Phenotype (%) [5]: 21%
Total Cell Count [5]: 497
Population Apoptotic (%) [6]: 40%
Population Fragmented Nuclei (%) [6]: 7%
Population Healthy Nuclei (%) [6]: 82%
Population Hoechst High Intensity Objects (%) [6]: 5%
Population Mitochondria Different-Phenotype (%) [6]: 35%
Population Mitotic Cells (%) [6]: 59%
Population Normal (%) [6]: 94%
Population Tubulin-Different-Phenotype (%) [6]: 14%
Total Cell Count [6]: 538
Population Apoptotic (%) [7]: 25%
Population Fragmented Nuclei (%) [7]: 11%
Population Healthy Nuclei (%) [7]: 77%
Population Hoechst High Intensity Objects (%) [7]: 6%
Population Membrane Permeable-Phenotype (%) [7]: 0%
Population Mitochondria Different-Phenotype (%) [7]: 31%
Population Mitotic Cells (%) [7]: 75%
Population Normal (%) [7]: 93%
Population Pyknosed Nuclei (%) [7]: 11%
Population Tubulin-Different-Phenotype (%) [7]: 24%
Total Cell Count [7]: 511
Population Apoptotic (%) [8]: 57%
Population Fragmented Nuclei (%) [8]: 8%
Population Healthy Nuclei (%) [8]: 78%
Population Hoechst High Intensity Objects (%) [8]: 7%
Population Mitochondria Different-Phenotype (%) [8]: 50%
Population Mitotic Cells (%) [8]: 42%
Population Normal (%) [8]: 92%
Population Pyknosed Nuclei (%) [8]: 12%
Population Tubulin-Different-Phenotype (%) [8]: 18%
Total Cell Count [8]: 302
Population Apoptotic (%) [9]: 21%
Population Fragmented Nuclei (%) [9]: 11%
Population Healthy Nuclei (%) [9]: 79%
Population Hoechst High Intensity Objects (%) [9]: 3%
Population Membrane Permeable-Phenotype (%) [9]: 0%
Population Mitochondria Different-Phenotype (%) [9]: 22%
Population Mitotic Cells (%) [9]: 78%
Population Normal (%) [9]: 96%
Population Pyknosed Nuclei (%) [9]: 9%
Population Tubulin-Different-Phenotype (%) [9]: 15%
Total Cell Count [9]: 719
Population Apoptotic (%) [10]: 24%
Population Healthy Nuclei (%) [10]: 81%
Population Hoechst High Intensity Objects (%) [10]: 5%
Population Membrane Permeable-Phenotype (%) [10]: 1%
Population Mitochondria Different-Phenotype (%) [10]: 18%
Population Mitotic Cells (%) [10]: 75%
Population Normal (%) [10]: 94%
Population Pyknosed Nuclei (%) [10]: 7%
Population Tubulin-Different-Phenotype (%) [10]: 10%
Total Cell Count [10]: 777
Population Apoptotic (%) [11]: 25%
Population Fragmented Nuclei (%) [11]: 16%
Population Healthy Nuclei (%) [11]: 77%
Population Hoechst High Intensity Objects (%) [11]: 3%
Population Membrane Permeable-Phenotype (%) [11]: 1%
Population Mitochondria Different-Phenotype (%) [11]: 21%
Population Mitotic Cells (%) [11]: 75%
Population Normal (%) [11]: 96%
Population Pyknosed Nuclei (%) [11]: 6%
Population Tubulin-Different-Phenotype (%) [11]: 15%
Total Cell Count [11]: 756
Population Apoptotic (%) [12]: 40%
Population Fragmented Nuclei (%) [12]: 11%
Population Healthy Nuclei (%) [12]: 80%
Population Membrane Permeable-Phenotype (%) [12]: 0%
Population Mitochondria Different-Phenotype (%) [12]: 29%
Population Mitotic Cells (%) [12]: 59%
Population Pyknosed Nuclei (%) [12]: 8%
Population Tubulin-Different-Phenotype (%) [12]: 16%
Total Cell Count [12]: 477
